In ChEMBL document CHEMBL1142312, “Anti-Plasmodium activity of tetrazolium salts” (Bioorg Med Chem, 2008):

Experiments:
[1] = test system: Plasmodium falciparum; assay: Antimalarial activity against Plasmodium falciparum in LDH reporter assay; format: functional, organism-based; conditions: Plasmodium falciparum
In short: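 P. falciparum line ItG cultured in O+ human erythrocytes in RPMI-1640 with 10% human serum and 50 μM hypoxanthine. Twofold serial dilutions from 10 mg/mL DMSO stock, 2% hematocrit, 2% parasitemia. Incubated 72 h at 37 °C under 95% N2/3% CO2/2% O2. Parasite LDH assay read at 650 nm after 1 h. IC50 by non-linear regression, mean ± SE of four determinations.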

[2] = Toxicity in CHO cells; format: cell-based, Cricetulus griseus; conditions: Chinese hamster (Cricetulus griseus), CHO cells
In short: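 CHO cells grown to 50% confluency in RPMI-1640 with 10% fetal calf serum, 25 mM Hepes and gentamicin. Serial dilutions made from a 10 mg/mL DMSO stock; DMSO-only controls. After 48 h, MTT (10 mg/mL in medium) added for 1 h, then DMSO added and absorbance read at 650 nm. IC50 by non-linear regression of dose–response; mean ± SE of four determinations.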

[3] = Ratio of IC50 for CHO cells to IC50 for Plasmodium falciparum; format: functional

| Compound | IC50 [1] [µM] | IC50 [2] [µM] | Ratio IC50 [3] |
| --- | --- | --- | --- |
| Fc1ccc(-[n+]2nc(-c3ccc(-c4ccccc4)cc3)nn2-c2ccccc2)cc1.[Cl-] | 0.81 | 4.1 | 5.1 |
| Fc1ccc(-[n+]2nc(-c3ccccc3)nn2-c2ccccc2)cc1.[Cl-] | 0.93 | 39 | 41.9 |
| Fc1ccc(-[n+]2nc(-c3ccc(OCc4ccccc4)cc3)nn2-c2ccccc2)cc1.[Cl-] | 0.47 | 16 | 34 |
| Fc1ccc(-[n+]2nc(-c3cccc4ccccc34)nn2-c2ccccc2)cc1.[Cl-] | 0.83 | 32 | 38.6 |
| Fc1ccccc1-[n+]1nc(-c2ccccc2)nn1-c1ccccc1.[Cl-] | 0.39 | 44 | 112.8 |
| COc1ccc(-n2nc(-c3ccc(-c4ccccc4)cc3)n[n+]2-c2ccc(F)cc2)cc1.[Cl-] | 1.7 | 19 | 11.2 |
| [Cl-].c1ccc(-c2ccc(-n3nc(-c4cccc5ccccc45)n[n+]3-c3ccccc3)cc2)cc1 | 2.9 | 9 | 3.1 |
| COc1ccc(-[n+]2nc(-c3ccc(-c4ccccc4)cc3)nn2-c2ccccc2)cc1.[Cl-] | 0.43 | 19 | 44.2 |
| [Cl-].c1ccc(-c2ccc(-c3nn(-c4ccccc4)[n+](-c4ccccc4)n3)cc2)cc1 | 0.23 | 7 | 30.4 |
| Clc1cccc(-c2nn(-c3ccc(OCc4ccccc4)cc3)[n+](-c3ccccc3)n2)c1.[Cl-] | 0.41 | 38 | 92.7 |
| CC(C)c1nn(-c2ccccc2)[n+](-c2ccccc2)n1.[Br-] | 102 | 377 | 3.7 |
| [Cl-].c1ccc(COc2ccc(-c3nn(-c4ccc(OCc5ccccc5)cc4)[n+](-c4ccccc4)n3)cc2)cc1 | 0.23 | 0.96 | 4.2 |
| CCCCCCCCCCCOc1ccc(-c2nn(-c3ccccc3)[n+](-c3ccccc3)n2)cc1.[Cl-] | 4 | 0.4 | 0.1 |
| CCCCCCc1nn(-c2ccccc2)[n+](-c2ccccc2)n1.[Br-] | 3.4 | 21 | 6.2 |
| Clc1cccc(-[n+]2nc(-c3ccc(-c4ccccc4)cc3)nn2-c2ccccc2)c1.[Cl-] | 0.115 | 10 | 87 |
| COc1cc(-c2nn(-c3ccccc3)[n+](-c3ccc(Cl)cc3)n2)ccc1OCc1ccccc1.[Cl-] | 3.8 | 32 | 8.4 |
| Clc1ccc(-[n+]2nc(-c3ccc(OCc4ccccc4)cc3)nn2-c2ccccc2)cc1.[Cl-] | 1.14 | 4.6 | 4 |
| Clc1cccc(-c2nn(-c3ccccc3)[n+](-c3ccccc3)n2)c1.[Cl-] | 0.46 | 43 | 93.5 |
| Fc1cccc(-[n+]2nc(-c3ccc(-c4ccccc4)cc3)nn2-c2ccccc2)c1.[Cl-] | 0.26 | 4.9 | 18.8 |
| Brc1cccc(-[n+]2nc(-c3ccccc3)nn2-c2ccccc2)c1.[Cl-] | 0.6 | 6.4 | 10.7 |
| Clc1cccc(-n2nc(-c3ccccc3)n[n+]2-c2cccc(Cl)c2)c1.[Cl-] | 0.5 | 36 | 72 |
| COc1cc(-c2nn(-c3ccccc3)[n+](-c3cccc(F)c3)n2)ccc1OCc1ccccc1.[Cl-] | 3.2 | 6.5 | 2 |
| Clc1cccc(-n2nc(-c3ccc(OCc4ccccc4)cc3)n[n+]2-c2cccc(Cl)c2)c1.[Cl-] | 1.3 | 21 | 16.2 |
| [Cl-].c1ccc(COc2ccc(-c3nn(-c4ccccc4)[n+](-c4ccccc4)n3)cc2)cc1 | 0.103 | 4.2 | 40.8 |
| Fc1ccccc1-[n+]1nc(-c2ccc(-c3ccccc3)cc2)nn1-c1ccccc1.[Cl-] | 0.36 | 8 | 22.2 |
| COc1cc(-c2nn(-c3ccccc3)[n+](-c3ccccc3F)n2)ccc1OCc1ccccc1.[Cl-] | 2.2 | 2.7 | 1.2 |
| Fc1cccc(-[n+]2nc(-c3ccc(OCc4ccccc4)cc3)nn2-c2ccccc2)c1.[Cl-] | 0.42 | 4.3 | 10.2 |
| COc1ccc(-n2nc(-c3ccc(OCc4ccccc4)cc3)n[n+]2-c2cccc(Cl)c2)cc1.[Cl-] | 0.29 | 16 | 55.2 |

| Compound | IC50 [1] [µM] | IC50 [2] [µM] | Ratio IC50 [3] |
| --- | --- | --- | --- |
| [Cl-].c1ccc(-n2nc(-c3cccc4ccccc34)n[n+]2-c2ccccc2)cc1 | 0.35 | 2.4 | 6.9 |
| COc1ccc(-n2nc(-c3ccccc3)n[n+]2-c2ccccc2)cc1.[Cl-] | 0.8 | 6.5 | 8.1 |
| O=[N+]([O-])c1ccc(-[n+]2nc(-c3ccc(OCc4ccccc4)cc3)nn2-c2ccccc2)cc1.[Cl-] | 9 | 4.4 | 0.5 |
| COc1ccc(-c2nn(-c3ccccc3)[n+](-c3ccc([N+](=O)[O-])cc3)n2)cc1.[Cl-] | 3.7 | 6 | 1.6 |
| O=[N+]([O-])c1ccc(-[n+]2nc(-c3ccc(Br)cc3)nn2-c2ccccc2)cc1.[Cl-] | 10 | 7 | 0.7 |
| COc1cc(-c2ccc(-n3nc(-c4ccc([N+](=O)[O-])cc4)n[n+]3-c3ccc([N+](=O)[O-])cc3)c(OC)c2)ccc1-n1nc(-c2ccc([N+](=O)[O-])cc2)n[n+]1-c1ccc([N+](=O)[O-])cc1 | – | 1.3 | – |
| [Cl-].c1ccc(COc2ccc(-n3nc(-c4ccc(-c5ccccc5)cc4)n[n+]3-c3ccccc3)cc2)cc1 | 0.261 | 1.7 | 6.5 |
| Clc1cccc(-[n+]2nc(-c3ccccc3)nn2-c2ccc(OCc3ccccc3)cc2)c1.[Cl-] | 0.1 | 14 | 140 |
| O=[N+]([O-])c1ccc(-c2nn(-c3ccccc3)[n+](-c3ccccc3)n2)cc1.[Cl-] | 14 | 31 | 2.2 |
| Clc1cccc(-[n+]2nc(-c3ccccc3)nn2-c2ccccc2)c1.[Cl-] | 0.84 | 6.3 | 7.5 |
| COc1cc(-c2nn(-c3ccccc3)[n+](-c3ccc([N+](=O)[O-])cc3)n2)cc(OC)c1OC(C)=O.[Cl-] | 7.3 | 19 | 2.6 |
| Fc1cccc(-[n+]2nc(-c3ccccc3)nn2-c2ccccc2)c1.[Cl-] | 2.2 | 36 | 16.4 |
| [Cl-].c1ccc(COc2ccc(-n3nc(-c4ccccc4)n[n+]3-c3ccccc3)cc2)cc1 | 0.2 | 37 | 185 |
| Fc1ccccc1-[n+]1nc(-c2ccc(OCc3ccccc3)cc2)nn1-c1ccccc1.[Cl-] | 0.14 | 8 | 57.1 |
| Clc1ccc(-[n+]2nc(-c3ccc(-c4ccccc4)cc3)nn2-c2ccccc2)cc1.[Cl-] | 0.41 | 16 | 39 |
| Clc1ccc(-[n+]2nc(-c3ccccc3)nn2-c2ccccc2)cc1.[Cl-] | 0.63 | 39 | 61.9 |
| COc1ccc(-n2nc(-c3ccc(-c4ccccc4)cc3)n[n+]2-c2ccc(Cl)cc2)cc1.[Cl-] | 0.4 | 12 | 30 |
| COc1cc(-c2nn(-c3ccccc3)[n+](-c3ccccc3)n2)ccc1OCc1ccccc1.[Cl-] | 0.26 | 4.7 | 18.1 |
| COc1ccc(-n2nc(-c3ccc(OCc4ccccc4)cc3)n[n+]2-c2ccccc2)cc1.[Cl-] | 0.32 | 9 | 28.1 |
| Brc1cccc(-[n+]2nc(-c3ccc(OCc4ccccc4)cc3)nn2-c2ccccc2)c1.[Cl-] | 0.4 | 8.1 | 20.3 |
| COc1cc(-c2nn(-c3ccccc3)[n+](-c3cccc(Cl)c3)n2)ccc1OCc1ccccc1.[Cl-] | 0.69 | 8 | 11.6 |
| CCCCCCCCCCCOc1cccc(-c2nn(-c3ccccc3)[n+](-c3ccccc3)n2)c1.[Cl-] | 2.5 | 5 | 2 |
| [Cl-].c1ccc(-n2nc(C3CCCCC3)n[n+]2-c2ccccc2)cc1 | 6.2 | 25 | 4 |
| O=[N+]([O-])c1ccc(-n2nc(-c3ccccc3)n[n+]2-c2ccc(I)cc2)cc1.[Cl-] [IODONITROTETRAZOLIUM CHLORIDE] | 81 | 49 | 0.6 |
| [Cl-].[Cl-].c1ccc(-c2nn(-c3ccccc3)[n+](-c3ccc(-c4ccc(-[n+]5nc(-c6ccccc6)nn5-c5ccccc5)cc4)cc3)n2)cc1 [NEOTETRAZOLIUM CHLORIDE] | 0.35 | 11 | 31.4 |
| COc1cc(-c2ccc(-n3nc(-c4ccccc4)n[n+]3-c3ccccc3)c(OC)c2)ccc1-n1nc(-c2ccccc2)n[n+]1-c1ccccc1 [TETRAZOLIUM BLUE CHLORIDE] | 3.8 | > 100 | – |
| [Cl-].c1ccc(-c2nn(-c3ccccc3)[n+](-c3ccccc3)n2)cc1 [TETRAZOLIUM RED] | 0.3 | 71 | 236.7 |
